Reference: paper PMC5196489 (International Journal for Parasitology: Drugs and Drug …, 2016)
“Also recorded” adds a separate entry of the source.

Key:
[1] = tested on: larval schistosomules; assay: Schistosomule mobility; format: cell-based, Schistosoma mansoni; settings: for IC50: Schistosoma mansoni, 0.5 h, read-out: IC50 schistosomule
Summary of the method: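 S. mansoni PR-1 cercariae mechanically transformed, tails removed on Percoll, kept in modified Basch medium without serotonin (37 °C, 5% CO2); about 200 per 0.5 mL well. Basal movement recorded first, then 5-HT (10 μM), then rising doses of test compound added at 20x. Incubated 30 min before a 1 min video. Mobility scored as body-length deviations >20% from the mean per minute.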

[2] = tested on: adult S. mansoni; assay: Adult schistosome mobility assay; format: cell-based, Schistosoma mansoni
[3] = target: T1, Sm.5HTRL (Schistosoma mansoni, UniProt A0A173FEI8); assay: cAMP biosensor; format: cell-based; settings: for IC50: read-out: IC50 Sm.5HTRL, inhibition of 5-HT (0.8 μM) evoked cAMP generation, HEK293 cells co-transfected with 22-F cAMP biosensor, IBMX 200 μM; for block of Sm.5HTRL dependent cAMP generation in vitro: Fig. 1
T1 sequence (A0A173FEI8 1-547): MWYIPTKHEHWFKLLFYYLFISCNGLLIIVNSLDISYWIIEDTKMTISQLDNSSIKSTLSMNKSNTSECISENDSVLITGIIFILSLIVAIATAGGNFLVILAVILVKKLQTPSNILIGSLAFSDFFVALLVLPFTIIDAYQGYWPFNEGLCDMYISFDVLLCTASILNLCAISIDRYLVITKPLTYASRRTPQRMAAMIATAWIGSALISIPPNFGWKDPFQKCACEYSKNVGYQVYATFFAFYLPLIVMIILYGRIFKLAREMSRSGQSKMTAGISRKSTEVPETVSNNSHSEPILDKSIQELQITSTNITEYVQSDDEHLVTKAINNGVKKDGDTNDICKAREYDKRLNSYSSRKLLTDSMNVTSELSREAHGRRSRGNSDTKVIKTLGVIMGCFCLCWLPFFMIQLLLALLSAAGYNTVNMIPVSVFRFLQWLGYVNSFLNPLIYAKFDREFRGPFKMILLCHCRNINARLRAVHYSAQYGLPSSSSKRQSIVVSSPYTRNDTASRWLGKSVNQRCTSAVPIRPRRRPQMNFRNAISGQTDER

[4] = tested on: larval schistosomules; settings: ref Chan et al., 2014; cited from earlier work
[5] = tested on: human 5-HT7 receptor (Hs.5HT7R); settings: ref Farrell et al., 2016; cited from earlier work
[6] = target: T1, Sm.5HTRL; settings: chemical screening data; ref Chan et al., 2016b; cited from earlier work

For `NCCc1c[nH]c2ccc(O)cc12` [5-HT, 5-hydroxytryptamine, reference compound], the “increase in schistosomule contractility” value ([1]; 5-HT 10 μM versus basal movement in media lacking 5-HT) was 3–5 fold and the “effect of 5-HT on adult worm movement” value ([2]; control worms, Fig. 4C&D) was “stimulated movement, most evident in female worms”.
For `CN1CCc2cccc3c2[C@H]1Cc1ccc(O)c(O)c1-3` [Apomorphine, R-(−)-apomorphine, reference compound], the IC50 [3] is given as 15.2 ± 3.3 µM, the IC50 [1] is given as 24.2 ± 15.1 µM and the “effect on schistosomule contractility” value [4] is given as “inhibits schistosomule contractility”.
For `COc1cc2c(cc1O)C[C@H]1c3c(cc(O)c(OC)c3-2)CCN1C` [Boldine, (+)boldine], the “block of Sm.5HTRL dependent cAMP generation in vitro” value [3] was “completely blocked”, the IC50 [3] was 1.1 ± 0.1 µM and the IC50 [1] was 2.5 ± 1.4 µM. For the same compound, the “effect on 5-HT stimulated motility” value ([2]; female adult worms, increasing 5-HT) was “high doses of 5-HT were competent at restoring motility”.
`COc1ccc2c(c1O)-c1c3c(cc4c1[C@H](C2)N(C)CC4)OCO3` [Bulbocapnine, (+)-Bulbocapnine] showed an IC50 [3] of 15.2 ± 2.5 µM and an IC50 [1] of 76.1 ± 17.8 µM.
With `COc1cc2c3c(c1OC)-c1ccccc1C[C@H]3N(C)CC2` [Nuciferine, (−)nuciferine] the “block of Sm.5HTRL dependent cAMP generation in vitro” value [3] was “completely blocked”, the IC50 [3] was 0.24 ± 0.04 µM and the “inhibition of larval contractions / schistosomule motility” value ([1]; 5-HT 10 μM plus increasing doses of aporphine, Fig. 2) was “particularly effective at inhibiting larval contractions”. The IC50 [1] was 0.62 ± 0.22 µM, the “effect on basal motility” value ([2]; female adult worms, drug 10 μM, 2 h, p < 0.01 versus p < 0.05) was “more effective than the other ligands” and the “effect on 5-HT stimulated motility” value ([2]; male adult worms, increasing 5-HT (≤1 mM)) was “no 5-HT stimulated motility even at the highest 5-HT doses; also recorded: nuciferine action not reversed by 5-HT”. The “action at the human 5-HT7 receptor” value [5] was “inverse agonist”.
For `CC(C)C[C@H]1C(=O)N2CCC[C@H]2[C@]2(O)O[C@](NC(=O)[C@@H]3C=C4c5cccc6[nH]c(Br)c(c56)C[C@H]4N(C)C3)(C(C)C)C(=O)N12` [bromocriptine], the “inhibition at Sm.5HTRL” value [6] is given as “potent, and long lasting inhibition”.
For `CSc1ccc2c(c1)C(N1CCN(C)CC1)Cc1ccccc1S2` (centres unmarked) [methiothepin, reference compound], the “effect on 5-HT stimulated schistosomule contractility” value ([1]; 5-HT 10 μM plus methiothepin 10 μM, Fig. 2A) was “reversed this effect”.
